Activity calls are given as the source filed them. No cut-off for these calls is given here.
Assays:
A549 [1] = assay: Induction of apoptosis in human A549 cells assessed as necrosis cells level at IC50 incubated for 24 hrs by Annexin V-FITC/propidium iodide double staining based flow cytometry (reference value: 0.042%); format: functional
A549 [2] = assay: Antitumor activity against human A549 cells xenografted in Balb/ca-nu mouse assessed as tumor growth inhibition at 5 mg/kg, iv dosed every 3 days for total of 7 dosing rounds measured on day 12 after treatment; format: functional; settings: read-out: TGI
Method in brief: (§1)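 A549 xenograft in mice, dosed by tail vein injection every 3 days; vehicle saline plus 0.2% Tween 80. n = 8 per treatment group, 6 in the vehicle group. Mean ± SE.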

A549 [3] = assay: Induction of apoptosis in human A549 cells assessed as viable cells level at 2 times antiproliferative IC50 incubated for 24 hrs by Annexin V-FITC/propidium iodide double staining based flow cytometry (reference value: 99.7%); format: functional
A549 [4] = assay: Antitumor activity against human A549 cells xenografted in Balb/ca-nu mouse assessed as tumor growth inhibition at 10 mg/kg, iv dosed every 3 days for total of 7 dosing rounds measured on day 10 after treatment; format: functional; settings: read-out: TGI; method in brief: as §1
A549 [5] = assay: Antitumor activity against human A549 cells xenografted in Balb/ca-nu mouse assessed as tumor growth inhibition at 10 mg/kg, iv dosed every 3 days for total of 7 dosing rounds measured on day 8 after treatment; format: functional, organism-based; design: dose 10 mg/kg; method in brief: as §1
[6] = Antiproliferative activity against mouse NIH/3T3 cells assessed as inhibition of cell proliferation incubated for 48 hrs by CCK8 assay; format: cell-based; settings: NIH3T3, 48 h
Method in brief: (§2)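 Human A549 lung, Hela cervical, Bel-7402 hepatocellular and MCF-7 breast cancer cells, plus mouse embryo fibroblast NIH3T3, tested for anti-proliferative activity by CCK-8 assay. For the matrine combination tests, the chalcone and matrine were used at a 1:1 molar ratio; values given as IC50.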

[7] = Antiproliferative activity against human Bel7402 cells assessed as inhibition of cell proliferation incubated for 48 hrs by CCK8 assay; format: functional, cell-based; settings: Bel-7402, 48 h; method in brief: as §2
HeLa = assay: Antiproliferative activity against human HeLa cells assessed as inhibition of cell proliferation incubated for 48 hrs by CCK8 assay; format: functional, cell-based; method in brief: as §2
A549 [8] = assay: Induction of apoptosis in human A549 cells assessed as necrosis cells level at 0.5 times antiproliferative IC50 incubated for 24 hrs by Annexin V-FITC/propidium iodide double staining based flow cytometry (reference value: 0.042%); format: functional
A549 [9] = assay: Induction of apoptosis in human A549 cells assessed as early apoptosis cells level at 0.5 times antiproliferative IC50 incubated for 24 hrs by Annexin V-FITC/propidium iodide double staining based flow cytometry (reference value: 0.116%); format: functional

- IC50 (HeLa): 7.31 µM
Compound: O=C(/C=C/c1cccc(Cl)c1)c1ccc(OCc2cn([C@H]3CC(=O)N4C[C@@H]5CCCN6CCC[C@@H]([C@H]56)[C@H]4C3)nn2)cc1O
- Activity (A549 [1]): 4.95%
- inhibition in vivo at 5 mg/kg (A549 [2]): 34.8%
- Activity (A549 [3]): 30.1%
- inhibition in vivo at 10 mg/kg (A549 [4]): 60.5%
- TGI (A549 [5]): Active
- IC50 [6]: 39.2 µM
- IC50 [7]: 5.6 µM
- Activity (A549 [8]): 5.99%
- Activity (A549 [9]): 19.8%
